Source: PubChem
A selection: hits, their analogues and other compounds. The true share with any hit is near 1.3%.
PME-1 primary: PME-1 inhibitors via competitive probe labeling, primary screen, biochemical, fluorescence polarization, FP-Rh probe, HTS; Protein phosphatase methylesterase 1 (Homo sapiens), Q9Y570; recombinant PME-1; inhibition, % at 5.9 µM; 320,000 tested, 0.53% active; AID 2130, 2009;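 active = inhibition above the campaign mean of all compounds plus 3 SD, cut at about 26% in these data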;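 note: competitive labeling of PME-1 active site by serine hydrolase directed probe; 0% = PME-1 with DMSO and 100% = wells lacking PME-1 enzyme; inhibitors block probe labeling so polarization falls and inhibition rises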
LYPLA2 inh: LYPLA2 inhibitors, primary screen, counter-screen for PME1 inhibitor project, biochemical, fluorescence polarization, FP-Rh probe ABPP; inhibition, % at 5.9 µM; 320,000 tested, 0.38% active; recombinant LYPLA2;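 active = inhibition above the screen-wide mean plus 3 SD, limit set per campaign, cut at about 26% in these data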;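 note: 0% = LYPLA2 with DMSO and 100% = wells lacking LYPLA2 enzyme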
Target sequence (O95372 whole entry, looked up): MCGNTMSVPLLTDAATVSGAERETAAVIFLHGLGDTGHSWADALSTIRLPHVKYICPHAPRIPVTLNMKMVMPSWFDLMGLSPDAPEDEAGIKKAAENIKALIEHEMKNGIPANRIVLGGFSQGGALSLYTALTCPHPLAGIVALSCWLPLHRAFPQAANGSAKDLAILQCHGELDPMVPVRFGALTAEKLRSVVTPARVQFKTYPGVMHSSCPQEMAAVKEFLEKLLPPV
PAD4 inh: human PAD4 inhibitors, primary screen, biochemical, fluorescence polarization, 1536-well format; Protein-arginine deiminase type-4 (Homo sapiens), Q9UM07; recombinant PAD4, RCA probe fluorescence polarization; inhibition, % at 6.36 µM; 330,000 tested, 0.41% active;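 active = percent inhibition above a cutoff equal to the mean of all tested compounds plus 3 SD, cut at about 15% in these data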;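 note: 0% = PAD4 with RCA probe and DMSO and 100% = probe without PAD4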
RBBP9 inh: human RBBP9 inhibitors, primary screen, biochemical, fluorescence polarization, FP-Rh probe, HTS. inhibition, % at 7.94 µM. Serine hydrolase RBBP9 (Homo sapiens), O75884. AID 1515, 2009. recombinant RBBP9. 220,000 tested, 0.2% active;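 active = inhibition above the campaign mean of all tested compounds plus 3 SD, cut at about 14% in these data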;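 note: plate controls were DMSO wells with RBBP9 for no effect and wells lacking RBBP9 protein for full effect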
Target sequence (O75884 whole entry, looked up): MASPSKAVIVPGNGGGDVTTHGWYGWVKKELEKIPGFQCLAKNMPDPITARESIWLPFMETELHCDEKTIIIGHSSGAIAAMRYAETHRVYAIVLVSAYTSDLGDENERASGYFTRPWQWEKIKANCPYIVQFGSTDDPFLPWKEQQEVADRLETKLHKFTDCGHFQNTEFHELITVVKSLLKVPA
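Test system: recombinant human RBBP9. Quantity: 2.5 µM RBBP9 dispensing solution, before mixing. Detection: FP readout at 525/598 nm. Reagent: Serine-hydrolase probe FP-Rh, 375 nM pre-mixing. Measure: % inhibition. Control set: DMSO-treated enzyme wells and wells lacking RBBP9. Buffer or medium: Tris-NaCl-Pluronic buffer, pH 8.0. Times: preincubation 30 min plus labeling 45 min at 25 °C.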
Fam108B counter: mouse Fam108B serine hydrolase inhibitors, primary screen, counter-screen for RBBP9 inhibitor project, biochemical, fluorescence polarization | recombinant Fam108B, FP-Rh probe fluorescence polarization | inhibition, % at 9.51 µM | 300,000 tested, 0.33% active;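 active = inhibition above the screen mean inhibition plus 3 SD, computed separately per campaign, cut at about 18% in these data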;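 note: inhibitors lower polarization as less probe binds the enzyme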
LYPLA1 inh: LYPLA1 inhibitors, primary screen, counter-screen for PME1 inhibitor project, biochemical, fluorescence polarization, FP-Rh probe ABPP; 320,000 tested, 0.16% active; recombinant LYPLA1; inhibition, % at 5.9 µM; Acyl-protein thioesterase 1 (Homo sapiens), O75608;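 active = inhibition above the mean of all tested compounds plus 3 SD, set per campaign, cut at about 14% in these data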;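 note: inhibitors block serine hydrolase probe labeling of LYPLA1 so polarization falls; 0% = enzyme with DMSO and 100% = wells lacking LYPLA1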
Target sequence (O75608 whole entry, looked up): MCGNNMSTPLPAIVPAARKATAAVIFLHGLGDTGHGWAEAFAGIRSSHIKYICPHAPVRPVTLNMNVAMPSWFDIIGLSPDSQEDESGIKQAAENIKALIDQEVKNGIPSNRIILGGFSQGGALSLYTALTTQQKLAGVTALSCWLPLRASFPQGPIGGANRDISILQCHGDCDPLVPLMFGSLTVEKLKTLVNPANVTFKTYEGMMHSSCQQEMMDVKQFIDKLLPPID
RBBP9 confirm: human RBBP9 inhibitors, retest, confirmation, biochemical, fluorescence polarization, FP-Rh probe, triplicate. shares compounds with RBBP9 inh. recombinant RBBP9. inhibition, % at 7.94 µM. 410 tested, 36% active. AID 1537, 2009;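 active = inhibition above the hit cutoff derived for the primary screen, cut at about 15% in these data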;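 note: 0% = RBBP9 with DMSO and 100% = wells lacking RBBP9 protein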
An asterisk follows results filed as active; nt = no result shown.

SMILES	PME-1 primary	LYPLA2 inh	PAD4 inh	RBBP9 inh	Fam108B counter	LYPLA1 inh	RBBP9 confirm
COc1ccc(CCNC(=O)C2CCN(C(=O)c3ccc(C(C)(C)C)cc3)CC2)cc1	6	20	0	nt	4	3	nt
COc1ccc(OC)c(NC(=O)C2CCN(S(=O)(=O)c3c(C)noc3C)CC2)c1	-2	-1	1	16*	-3	0	7
CC[C@@]12C(=O)N(c3cccc(F)c3)C(=O)N1[C@H](c1ccc(Cl)cc1)[C@@H]1C(=O)N(C3CCCCC3)C(=O)[C@@H]12	3	-2	4	nt	-4	-2	nt
O=C(NN=C1CCCC1)c1ccccc1OCCOc1ccccc1	2	1	2	23*	-1	3	3
NS(=O)(=O)c1ccc(N/N=C/c2ccc(O)c(O)c2O)c([N+](=O)[O-])c1	nt	nt	nt	64*	nt	nt	84*
O=C(c1ccc(Cl)c(S(=O)(=O)N2CCCC2)c1)N1CCOCC1	-1	-1	-5	nt	0	1	nt
CC(C)(C)OC(=O)N1CCC(C(N)=O)CC1	-4	-4	-1	-4	-2	1	nt
Cc1nc2scc(-c3ccccc3)c2c(=O)n1N=C1C=CC(=O)C=C1	nt	nt	nt	49*	nt	nt	59*
O=c1c2ccccc2[nH]c(=S)n1CCCN1CCOCC1	-3	4	-7	15*	4	7	7
COc1cc(/C=N/Nc2ccc(C(F)(F)F)cn2)cc(OC)c1O	nt	nt	nt	17*	nt	nt	15*
CNCc1ccccc1Sc1cc(O)ccc1O	-3	-1	-2	18*	4	0	84*
CC(=O)c1ccc(OC(=O)C2CC(=O)N(c3cccc(C)c3)C2)cc1 (configuration not stated)	-1	-2	-3	16*	0	-2	4
CS(=O)(=O)N(CC(=O)N1CCCCCC1)c1cccc([N+](=O)[O-])c1	0	9	-2	nt	2	3	nt
Cc1nc2ncccn2c1-c1csc(Nc2ccc(N(C)C)cc2)n1	nt	nt	nt	24*	nt	nt	21*
Cn1c2ccccc2c2nnc(SCC(=O)Nc3cccc(C(=O)O)c3)nc21	0	7	3	nt	-2	1	nt
Cc1nc(N2CCN(Cc3nc4ccccc4[nH]3)CC2)c2oc3ccccc3c2n1	-6	5	-2	-1	1	-1	nt
CSc1ccccc1C(=O)C1CCCN(S(=O)(=O)c2c(C)noc2C)C1 (configuration not stated)	3	3	-2	-7	6	1	nt
CN(C)S(=O)(=O)c1cccc(NC(=S)N/N=C/c2ccc(O)c(O)c2O)c1	nt	nt	nt	32*	nt	nt	51*
COc1ccc(-n2nc(C(=O)NCC(=O)N3CCN(C)CC3)c3ccccc3c2=O)cc1	4	8	1	nt	1	2	nt
CN(Cc1ccccc1)C(=O)c1ccc(NC(=O)Cc2cccc(NC(=O)C3CCN(C(=O)C4CCCCC4)CC3)c2)cc1	-11	-12	1	nt	nt	-7	nt
CCC(=O)N/C(=N/c1nc(C)cc(C)n1)Nc1ccc(OC)cc1	2	2	-3	19*	0	-2	6
COc1ccc(Nc2nc(N)c(C(=O)c3ccc(OC)cc3)s2)cc1	23	11	-4	nt	13	3	nt
Nc1cccc2nsnc12	-2	-6	-11	-3	0	0	nt
Cc1ccc2cc(CCNC(=O)c3cccs3)c(=O)[nH]c2c1	0	1	2	16*	-1	-1	11
NC(=O)C1CCN(C2=C(NS(=O)(=O)c3ccccc3)C(=O)c3ccccc3C2=O)CC1	2	2	-5	-5	0	1	nt
SMILES	PME-1 primary	LYPLA2 inh	PAD4 inh	RBBP9 inh	Fam108B counter	LYPLA1 inh	RBBP9 confirm
COc1ccc(C(=O)NCC2(c3ccc(OC)c(OC)c3)CCCC2)c(OC)c1	1	-1	-2	nt	-1	-1	nt
COc1ccc(C2=CC(=O)C=CC2=O)cc1	nt	nt	nt	51*	nt	nt	85*
CC1=NN(CCC#N)C(=O)/C1=C/c1ccc(N(C)C)cc1	-1	9	-21	-12	2	1	nt
Cc1cccc(NS(=O)(=O)c2cc(NC(=O)CC(=O)c3ccc([N+](=O)[O-])cc3)ccc2C)c1	nt	nt	nt	30*	nt	nt	16*
O=C(c1cccnc1)N1N=C(C2CC2)CC1(O)C(F)(F)F (configuration not stated)	-6	-5	-11	-4	3	0	nt
Cc1ccc(NC(=O)CSc2ncn[nH]2)c([N+](=O)[O-])c1	nt	nt	1	nt	nt	nt	nt
COc1ccc2nc(NC(=O)CSc3nnc(C)n3N)sc2c1	-3	-1	-4	0	0	-1	nt
COc1cc2ncnc(NCCCN3CCOCC3)c2cc1OC	-1	-2	-1	15*	0	0	7
CCOC(=O)C1=C(SCC(=O)Nc2ccccc2)NC(=O)C(C#N)C12CCCCC2 (configuration not stated)	0	8	2	15*	-2	3	8
CCOC(=O)C1CCN(c2nc(N)c3c(N)nc(SCC(=O)O)cc3c2C#N)CC1	nt	nt	nt	17*	nt	nt	39*
Cc1cccnc1Nc1nc(-c2ccc(O)c(O)c2)cs1	36*	6	-2	25*	-5	3	55*
CCN(CC)S(=O)(=O)c1cccc(C(=O)N/N=C/c2ccc(O)c(O)c2O)c1	11	-9	-1	18*	11	-12	66*
CCOC(=O)Cc1nn(C)c(=O)c2ccccc12	-8	2	4	16*	8	-1	0
COc1ccc(OC(C)C(=O)N2CCCc3ccccc32)cc1 (configuration not stated)	-2	3	-3	17*	5	4	5
COCCOC(=O)c1cc(C(=O)c2cc(Cl)ccc2O)coc1=N	-4	-4	-1	-6	4	-3	nt
O=C(Nc1ccccc1)c1cccc(=O)o1	0	1	-3	17*	0	-1	4
CC(=O)C(=Nc1ccccc1Cl)NNc1ccc(Cl)cc1	9	5	-2	37*	4	1	6
CNS(=O)(=O)c1ccc2ccccc2c1	0	5	-2	19*	3	3	0
Cc1ccc(C)c(NS(=O)(=O)c2ccc3[nH]c(=O)oc3c2)c1	-9	-5	-2	1	5	0	nt
Cc1ccc(N(CC(=O)N/N=C/c2cc(C)n(-c3ccccc3)c2C)S(C)(=O)=O)c(C)c1	2	0	-4	17*	0	1	3
Cc1cc(NC(=O)c2cc(-c3ccncc3)nc3ccccc23)ccc1Br	nt	nt	-3	nt	nt	nt	nt
